MBD2 inh – blocks human MBD2 binding to methylated DNA; Q9UBB5; TR-FRET, MBD2 binding to methylated oligonucleotide; inhibition, % at 4.4 µM; 370,000 compounds, 0.31% hits; AID 686964; in the data active = inhibition above about 13%
Target sequence (Q9UBB5 whole entry, looked up): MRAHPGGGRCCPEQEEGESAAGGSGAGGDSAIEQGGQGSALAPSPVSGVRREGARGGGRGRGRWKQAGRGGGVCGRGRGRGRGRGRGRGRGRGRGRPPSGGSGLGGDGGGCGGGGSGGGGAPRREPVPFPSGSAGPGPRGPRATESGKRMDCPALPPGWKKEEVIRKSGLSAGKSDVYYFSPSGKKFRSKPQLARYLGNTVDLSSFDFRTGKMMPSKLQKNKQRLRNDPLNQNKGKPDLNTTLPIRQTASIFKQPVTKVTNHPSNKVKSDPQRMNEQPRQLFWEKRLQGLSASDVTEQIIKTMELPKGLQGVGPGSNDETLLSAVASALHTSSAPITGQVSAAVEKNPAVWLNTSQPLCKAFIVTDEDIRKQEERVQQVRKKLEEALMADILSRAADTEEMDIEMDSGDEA
UHRF1 binding – blocks human UHRF1 binding to methylated DNA | 370,000 compounds, 0.75% hits | Q96T88 | AID 687016 | UHRF1 binding to methylated oligo, TR-FRET | inhibition, % at 4.4 µM; in the data active = inhibition above about 21%;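 note: UHRF1 SRA domain binding a hemimethylated CpG hairpin DNA probe; 0% = median of test compound wells and 100% = reference inhibitor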
Tn7 DDE FP – disrupts Tn7 cyclic peptide binding to fibrin D-Dimer-E complex; FP displacement of FITC-Tn7 peptide from fibrin DD(E); 0% = median of compound wells per plate; inhibition, % at 8.3 µM; 370,000 compounds, 0.13% hits; AID 720508;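 active = inhibition above the mean of compounds falling within the control limits plus 3 SD of them, cut at about 14% in these data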;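 note: 0% = plate median of compound wells and 100% = 10 µM Aha-Tn7 peptide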
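Assay system: Human clot-derived fibrin DD(E) complex | Buffer or medium: Tris/NaCl/CaCl2 buffer, pH 7.8 | Repeats: One replicate per compound | Benchmarks: Aha-Tn7 high control | Measure: % inhibition scaled between sample-field median and high-control FP | Schedule: 10 min plus 3 h, room temperature | Signal: Fluorescence polarization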
Tn6 DDE FP – DD(E)-Tn6 binding inhibition, primary FP screen; P02675; Fibrin DD(E) TRITC-Tn6 fluorescence polarization displacement; inhibition, % at 8.3 µM; 370,000 compounds, 0.21% hits;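 active = inhibition above a per-campaign cutoff: mean of compounds within control limits plus 3 SD, cut at about 15% in these data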;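 note: 0% = median of all compound wells on the plate and 100% = blocking peptide control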
TDP2 absorb – TDP2 (human) inhibition, absorbance primary screen | inhibition, % at 12.8 µM | recombinant TDP2, T5PNP hydrolysis, p-nitrophenol absorbance 415 nm | AID 720702 | 370,000 compounds, 0.34% hits;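 active = inhibition above the mean of all tested compounds plus 3 SD, set per campaign, cut at about 25% in these data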;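 note: 0% = DMSO with enzyme and 100% = buffer with substrate but no TDP2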
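System – recombinant human TDP2 · Amount – 120 nM TDP2 per well · Buffer or medium – Mg2+-containing Tris-HCl buffer, pH 7.5 · Reagent – T5PNP substrate, 5 mM · Dosing – 12.8 µM single point, 1% DMSO · Incubation – 2 h at 37 °C · Measured by – epi absorbance · Read-out basis – percent inhibition · Benchmarks – high control without enzyme, low control DMSO plus TDP2 · Repeats – singlicate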
LEDGF integ inh – blocks HIV-1 LEDGF/p75-dependent DNA integration | AID 743269 | 370,000 compounds, 0.64% hits | inhibition, % at 3.7 µM | TR-FRET IN-LEDGF/p75 DNA integration, Eu/Cy5;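 active = inhibition above the screen-wide mean plus 3 SD, cut at about 13% in these data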;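 note: signal is the Cy5 over europium emission ratio at 671 and 618 nm; 0% = plate median of compound wells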
Numbers without * were called inactive. Most compounds without a hit are left out; they make up all but 1.9% or so of the library.

SMILES	MBD2 inh	UHRF1 binding	Tn7 DDE FP	Tn6 DDE FP	TDP2 absorb	LEDGF integ inh
CCOC(=O)C(CNc1ccc(OCc2ccccc2)cc1)NC(=O)c1ccccc1 (centres undefined)	2	-2	0	0	3	-2
Cc1ccc(-c2cc(C(=O)N3CCOCC3)c3ccccc3n2)cc1	-4	27*	4	-4	9	-2
O=C(Nc1ccc(NC(=O)c2ccco2)c(Cl)c1)c1ccccc1	3	42*	1	-1	-3	-3
CC(=O)N1C[C@@H](CN2C(=O)CCC2=O)[C@@H]2C[C@H]1c1ccccc1N2C	-1	2	-1	5	5	-3
Cc1ccc(N=Cc2c(O)n(-c3nccs3)c(=O)c3ccccc23)cc1	-1	0	1	5	7	0
CCNc1nc(NC(C)C)nc(N(C#N)C(C)C(=O)N(C)C)n1 (centres undefined)	4	4	4	2	-8	0
Nc1ccn([C@@H]2O[C@H](C(=O)N[C@H](Cc3ccccc3)C(=O)N3CCN(CC(=O)N4CCCC4)CC3)[C@@H](O)[C@H]2O)c(=O)n1	0	1	-1	4	3	1
CC1=C/C(=C\c2ccc(Br)o2)C(=O)O1	16*	53*	1	2	-3	11
COC(=O)[C@]12C[C@H](CC(=O)N3CCN(C(=O)c4ccco4)CC3)C(=O)N(Cc3ccccc3)C1=C[C@H](C(C)(C)C)O[C@@H]2C	2	1	-7	-1	-5	3
Cc1ccc(S(=O)(=O)N2CCN(C(=O)c3cc4c(s3)CCCC4)CC2)cc1	-2	5	-5	12	-5	6
O=C1C(=Cc2cn(-c3ccccc3)nc2-c2ccc(OCc3ccccc3F)cc2)SC(=S)N1CCS(=O)(=O)O	3	58*	1	-7	0	1
Nc1ccc2nc(CCCO)[nH]c2c1	-6	-6	4	6	-1	-2
O=C(CSc1nnc(-c2ccccc2)c(-c2ccccc2)n1)N1CCOCC1	-3	1	6	5	-1	2
COC(=O)[C@]12C[C@H](CC(=O)N3CCN(C(=O)C4CC4)CC3)C(=O)N(CCC3=CCCCC3)C1=C[C@H](COCc1ccccc1)O[C@@H]2C	3	-2	-3	-7	2	-4
Cc1ccc(S(=O)(=O)N2CCOCC2)cc1NC(=O)CSc1nc2ccccc2c(=O)n1Cc1ccccc1	-1	5	-2	7	-9	-2
CCOC(=O)CCC(NC(=O)CCC(=O)NC(CCC(=O)OCC)C(=O)OCC)C(=O)OCC (centres undefined)	4	3	3	-1	2	-6
Cc1[nH][nH]c(=O)c1C(c1ccc(-c2ccc(Cl)c(Cl)c2)o1)c1c(C)[nH][nH]c1=O	-3	7	0	-1	64*	3
CCCC#Cc1ccc2c(c1)O[C@H](CN(C)C(=O)CC1CC1)[C@H](C)CN([C@@H](C)CO)S2(=O)=O	11	24*	3	1	4	-4
CN1CCN(C2CN(Cc3cn(Cc4ccc(C(F)(F)F)cc4)nn3)S(=O)(=O)C2)CC1 (centres undefined)	4	25*	-4	-1	-9	2
CC(C)CCN(C)C1CCN(C(=O)Nc2ccc(Cl)cc2)CC1	0	0	-4	2	6	0
CC1CCCC(C)N1C(=O)c1cc2ncc(CCCl)cn2n1 (centres undefined)	-3	51*	4	-4	7	-4
Cc1occc1-c1nnc(SCC(=O)N2CCCc3ccccc32)n1Cc1ccco1	4	22*	8	1	-7	0
CC(C(=O)N1CCc2ccccc21)N(C)CC(=O)Nc1ccccc1Cl (centres undefined)	-2	33*	0	-2	-1	1
CCCCc1c(-c2ccccc2OC)ncn1Cc1ccc(C(C)(C)C)cc1	-5	28*	0	0	3	3
COC(=O)c1sc(S(=O)(=O)N2CCC(C)CC2)c(C(=O)OC)c1C	-3	24*	-2	0	1	-4
COc1cc(C(=O)NC2CCCCN(C)C2=O)cc(OC)c1OC (centres undefined)	-3	0	5	1	3	0

High-throughput results deposited in PubChem BioAssay by The Scripps Research Institute Molecular Screening Center.
